Measurements collected from several papers.
Compare with care: the assays were run in different laboratories.
Cell line: HepG2
Observed: cell growth or viability

Compound	assay	conditions	endpoint	value
CCOC(=O)c1ccc(-n2c(-c3ccc(C)cc3)cc(-c3ccc(O)cc3)c(C#N)c2=O)cc1	MTT	100 µM, 24 h	viability	18.3%
COc1ccc(-c2cc(-c3ccc4oc(=O)cc(C)c4c3O)nc(N)n2)cc1	MTT	8 µg/mL, 72 h	inhibition	0%
COc1ccc(NC(=O)c2c(Nc3ccccc3)sc(C(=O)NN=Cc3cc(OC)c(OC)c(OC)c3)c2NC(C)=O)cc1	SRB	1 nM, 48 h	viability	97.3%
CCOC(=O)c1ccc(-n2c(C)cc(/C=C/c3ccc(OC)cc3)c(C#N)c2=O)cc1	MTT	12.5 µM, 24 h	viability	83.5%
O=C(CN1C(=O)/C(=C/c2ccccn2)SC1=S)Nc1ccccc1	MTT	10 µM	inhibition	10.2%
CCOc1ccc(-c2nc3ccccc3n2Cc2ccccc2)cc1	MTT	–	IC50	33.8 µM
COc1ccc(NC(=O)c2c(Nc3ccccc3)sc(C(=O)NN=Cc3ccc(C)cc3)c2NC(C)=O)cc1	SRB	100 µM, 48 h	viability	57.3%
CCOc1cc(-c2nc3ccccc3[nH]2)ccc1O	MTT	48 h	IC50	42.5 µM
CC(=O)Nc1cccc(-n2c(=O)n(C3CC3)c(=O)c3c(Nc4ccc(I)cc4F)n(C)c(=O)c(C)c32)c1	resazurin	50 nM, 72 h	viability	43.3%
CC(C)c1ccc(/C=C2\SC(=S)N(CC(=O)Nc3ccccc3)C2=O)cc1	MTT	10 µM	inhibition	17.5%
CCOC(=O)c1ccc(-n2c(C)cc(/C=C/c3ccc(OCC)cc3)c(C#N)c2=O)cc1	MTT	1.56 µM, 24 h	viability	100%
Cc1cc(=O)oc2ccc(-c3cc(-c4cccc(Cl)c4)nc(N)n3)c(O)c12	MTT	128 µg/mL, 72 h	inhibition	31%
Cc1ccc2nc(-c3ccc([N+](=O)[O-])cc3)n(Cc3ccc(Cl)cc3)c2c1	MTT	–	IC50	5.53 µM
COc1ccc(NC(=O)c2c(Nc3ccccc3)sc(C#N)c2NC(=O)CNc2ccccc2[N+](=O)[O-])cc1	SRB	0.1 µM, 48 h	viability	88.3%
CCCC1CCN(c2cc3c(cc2F)c(=O)c(C(=O)OCC)cn3CC)CC1	ATP luminescence	48 h	EC50	> 40 µM
Cc1cc(Nc2ccc(C(=O)N/N=C/c3ccc(C)s3)cc2)c2cccc(O)c2n1	MTT	20 µM	inhibition	46.3%
COc1ccc(NC(=O)c2c(Nc3ccccc3)sc(C(=O)NN=Cc3ccccc3)c2NC(C)=O)cc1	SRB	0.1 µM, 48 h	viability	78.1%
CCOc1ccc(-c2nc3ccc(C)cc3[nH]2)cc1	MTT	48 h	IC50	27.4 µM
Cc1cc(=O)oc2ccc(-c3cc(-c4ccc(Cl)cc4)nc(N)n3)c(O)c12	MTT	8 µg/mL, 72 h	inhibition	39%
Cc1cc(Nc2ccc(C(=O)N/N=C/c3ccc(N(C)C)cc3)cc2)c2cccc(O)c2n1	MTT	20 µM	inhibition	40.8%
CCn1cc(-c2nc(C)no2)c(=O)c2cc(F)c(N3CCC(C)CC3)cc21	ATP luminescence	48 h	EC50	> 40 µM
CCOC(=O)c1ccc(-n2c(N)c(C#N)c(CC#N)c(C#N)c2=O)cc1	MTT	1.56 µM, 24 h	viability	100%
O=C(N/N=C/c1cccn1CCCN1CCCC1)Nc1cc2c(Nc3ccc(F)c(Cl)c3)ncnc2cc1O[C@H]1CCOC1	MTT	72 h	IC50	0.67 µM
CCn1cc(-c2nc(C)no2)c(=O)c2cc(F)c(N3CCCC3)cc21	ATP luminescence	48 h	EC50	> 40 µM

Compound	assay	conditions	endpoint	value
Cc1cc(=O)oc2ccc(-c3cc(-c4ccccc4)nc(N)n3)c(O)c12	MTT	8 µg/mL, 72 h	inhibition	0%
CCn1cc(-c2nc(C)no2)c(=O)c2cc(F)c(N3CCCC(C)C3)cc21 (stereo not drawn)	ATP luminescence	48 h	EC50	> 40 µM
COc1ccc(NC(=O)c2c(Nc3ccccc3)sc(C#N)c2NC(=O)CNc2ccc(O)cc2)cc1	SRB	0.1 µM, 48 h	viability	85.6%
O=[N+]([O-])c1ccc(-c2nc3ccccc3n2Cc2ccccc2)cc1	MTT	–	IC50	7.8 µM
CCOC(=O)c1ccc(NC(=O)C2=C3C(=Nc4ccccc43)NC2=O)cc1	MTT	50 µM, 24 h	viability	42.7%
CCOc1cc(-c2nc3ccc(C)cc3[nH]2)ccc1O	MTT	48 h	IC50	77.1 µM
O=C(CN1C(=O)/C(=C/c2cccc([N+](=O)[O-])c2)SC1=S)Nc1ccccc1	MTT	10 µM	inhibition	24.2%
CCOC(=O)c1ccc(-n2c(C)cc(C)c(C#N)c2=O)cc1	MTT	25 µM, 24 h	viability	64.7%
CCn1cc(-c2nc(C)no2)c(=O)c2cc(F)c(N3CCCCC3)cc21	ATP luminescence	48 h	EC50	> 40 µM
COc1ccc(NC(=O)c2c(Nc3ccccc3)sc(C(=O)NN=Cc3ccc(Br)cc3)c2NC(C)=O)cc1	SRB	10 nM, 48 h	viability	92.7%
COc1ccc(/C=C2\SC(=S)N(CC(=O)Nc3ccccc3)C2=O)cc1	MTT	10 µM	inhibition	13.6%
c1ccc2[nH]c(-c3ccc4c(c3)OCO4)nc2c1	MTT	48 h	IC50	> 100 µM
CN1CCN(C/C=N/NC(=O)Nc2cc3c(Nc4ccc(F)c(Cl)c4)ncnc3cc2O[C@H]2CCOC2)CC1	MTT	72 h	IC50	3.28 µM
CCOC(=O)c1ccc(N2C(N)=C(C#N)C3(C(=O)Nc4ccccc43)C(C#N)=C2O)cc1 (stereo not drawn)	MTT	12.5 µM, 24 h	viability	37.7%
COc1ccc(C=NNC(=O)c2sc(Nc3ccccc3)c(C(=O)Nc3ccc(OC)cc3)c2NC(C)=O)cc1	SRB	0.1 µM, 48 h	viability	76.5%
CCn1cc(-c2nc(C)no2)c(=O)c2cc(F)c(N3CCCCCC3)cc21	ATP luminescence	48 h	EC50	> 40 µM
COc1ccc(NC(=O)c2c(Nc3ccccc3)sc(C#N)c2NC(=O)CNc2ccc(Br)cc2)cc1	SRB	0.1 µM, 48 h	viability	70.4%
O=C(CN1C(=O)/C(=C/c2ccco2)SC1=S)Nc1ccccc1	MTT	10 µM	inhibition	18.6%
Cc1ccc2nc(-c3cccc([N+](=O)[O-])c3)[nH]c2c1	MTT	48 h	IC50	71.4 µM
O=C(CN1C(=O)/C(=C/c2cccc(Br)c2)SC1=S)Nc1ccccc1	MTT	10 µM	inhibition	12.7%
Cc1cc(=O)oc2ccc(-c3cc(-c4cccs4)nc(N)n3)c(O)c12	MTT	8 µg/mL, 72 h	inhibition	0%
CCN(CC)CCCn1cccc1/C=N/NC(=O)Nc1cc2c(Nc3ccc(F)c(Cl)c3)ncnc2cc1O[C@H]1CCOC1	MTT	72 h	IC50	0.71 µM
Cc1ccc(-c2cc(-c3ccc4oc(=O)cc(C)c4c3O)nc(N)n2)cc1	MTT	8 µg/mL, 72 h	inhibition	0%
CC(C)(CO)Cn1nc(-c2ccc3nc(OC4CC4)ccc3c2)c2c(N)ncnc21	–	–	GI50	> 10 µM
